Laboratory results reported in ChEMBL document CHEMBL5500359, “Identification of a new bisindolinone arresting IGROV1 cells proliferation” (Eur J Med Chem, 2024).

How the values were obtained:
Type in all cases: functional
NSCLC = experiment: Cytotoxicity against human NSCLC cells incubated for 48 hrs by SRB assay
Method in brief: (§1)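 NCI-60 five-concentration screen: lines seeded 5×10^3–4×10^4 cells/well depending on line; compound diluted in fresh medium at scalar concentrations 0–100 or 0–1000 μM; 48 h exposure, in situ fixation, sulforhodamine B protein staining, optical density read; GI50, TGI and LC50 per NCI procedures; panel mean = mean graph midpoint.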

Prostatic carcinoma cell = experiment: Cytotoxicity against human Prostate carcinoma cells incubated for 48 hrs by SRB assay; method in brief: as §1
Melanoma cell line = experiment: Cytotoxicity against human Melanoma cells incubated for 48 hrs by SRB assay; method in brief: as §1

| SMILES | LC50 (NSCLC) [µM] | LC50 (Prostatic carcinoma cell) [µM] | LC50 (Melanoma cell line) [µM] |
| --- | --- | --- | --- |
| COc1ccc2c(c1)/C(=C\c1cc(C(C)(C)C)cc(/C=C3/C(=O)N(C)c4ccc(OC)cc43)c1O)C(=O)N2C | 31.6 | 67.6 | 9.55 |
| O=C1Nc2cccc(F)c2/C1=C\c1cccc(/C=C2/C(=O)Nc3cccc(F)c32)c1 | 33.1 | 18.6 | 9.33 |
| CC(C)(C)c1cc(/C=C2/C(=O)Nc3ccc(F)cc32)c(O)c(/C=C2/C(=O)Nc3ccc(F)cc32)c1 | 47.9 | 4.74 | 33.9 |
| CC(C)(C)c1cc(/C=C2/C(=O)Nc3cccc(F)c32)c(O)c(/C=C2/C(=O)Nc3cccc(F)c32)c1 | 15.8 | 36.3 | 13.2 |
| COc1ccc2[nH]c(Cl)c(/C=C3/C(=O)N(C)c4cc5c(cc43)/C(=C\c3c(Cl)[nH]c4ccc(OC)cc34)C(=O)N5C)c2c1 | 24.6 | 7.94 | 12.9 |
| CC(C)(C)c1cc(/C=C2/C(=O)Nc3cc(Cl)ccc32)c(O)c(/C=C2/C(=O)Nc3cc(Cl)ccc32)c1 | 47.9 | 38 | 30.9 |
| Cc1cc2c(cc1O)/C(=C\c1cc(C(C)(C)C)cc(C=O)c1O)C(=O)N2 | 51.3 | 57.5 | 37.1 |
| COc1cc2c(cc1C)NC(=O)/C2=C/c1ccc2ccc3ccc(/C=C4/C(=O)Nc5cc(C)c(OC)cc54)nc3c2n1 | 52.5 | – | 55 |
| COc1cc2c(/C=C3/C(=O)N(C)c4cc5c(cc43)/C(=C\c3c(Cl)[nH]c4cc(C)c(OC)cc34)C(=O)N5C)c(Cl)[nH]c2cc1C | 51.3 | 20.4 | 22.4 |
| O=C1Nc2cc(Cl)ccc2/C1=C\c1cccc(/C=C2/C(=O)Nc3cc(Cl)ccc32)c1 | 45.7 | 28.2 | 19.5 |
| COc1ccc2c(c1)/C(=C\c1ccc3ccc4ccc(/C=C5/C(=O)N(C)c6ccc(OC)cc65)nc4c3n1)C(=O)N2C | 85.1 | 56.2 | 30.2 |
| O=C1Nc2ccc(Cl)cc2/C1=C\c1ccc2ccc3ccc(/C=C4/C(=O)Nc5ccc(Cl)cc54)nc3c2n1 | 52.5 | – | 51.3 |
| COc1cc2c(c(OC)c1OC)C(=Cc1cc(C(C)(C)C)cc(/C=C3\C(=O)Nc4cc(OC)c(OC)c(OC)c43)c1O)C(=O)N2 | 14.8 | 12.6 | 8.13 |
